TRPC4 potent = allosterically enhances the mouse TRPC4 cation channel; HEK293 TRPC4beta/mu-opioid, DAMGO EC20, Fluo-4 Ca2+ flux; hits give high values; B-score at 10 µM; 310,000 tested, 0.42% active;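 active means B-score of calcium response area above 5 SD of library B-scores, with initial fluorescence ratio within 5 SD of library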;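 further: B-score of integrated fluorescence ratio over time as area under calcium response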
TRPC6 inhibitor = mouse TRPC6 channel inhibition. HEK293-TRPC6, membrane potential dye, ACh-evoked depolarization; hits give low values. B-score at 10 µM. Q61143. 310,000 tested, 1.1% active;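 active means B-score under library mean minus 3 SD, initial fluorescence not abnormally high, positive integrated signal ratio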;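 further: B-score derived from integrated fluorescence ratio over the kinetic read; more negative B-score means stronger inhibition of depolarization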
Target sequence (Q61143 whole entry, looked up): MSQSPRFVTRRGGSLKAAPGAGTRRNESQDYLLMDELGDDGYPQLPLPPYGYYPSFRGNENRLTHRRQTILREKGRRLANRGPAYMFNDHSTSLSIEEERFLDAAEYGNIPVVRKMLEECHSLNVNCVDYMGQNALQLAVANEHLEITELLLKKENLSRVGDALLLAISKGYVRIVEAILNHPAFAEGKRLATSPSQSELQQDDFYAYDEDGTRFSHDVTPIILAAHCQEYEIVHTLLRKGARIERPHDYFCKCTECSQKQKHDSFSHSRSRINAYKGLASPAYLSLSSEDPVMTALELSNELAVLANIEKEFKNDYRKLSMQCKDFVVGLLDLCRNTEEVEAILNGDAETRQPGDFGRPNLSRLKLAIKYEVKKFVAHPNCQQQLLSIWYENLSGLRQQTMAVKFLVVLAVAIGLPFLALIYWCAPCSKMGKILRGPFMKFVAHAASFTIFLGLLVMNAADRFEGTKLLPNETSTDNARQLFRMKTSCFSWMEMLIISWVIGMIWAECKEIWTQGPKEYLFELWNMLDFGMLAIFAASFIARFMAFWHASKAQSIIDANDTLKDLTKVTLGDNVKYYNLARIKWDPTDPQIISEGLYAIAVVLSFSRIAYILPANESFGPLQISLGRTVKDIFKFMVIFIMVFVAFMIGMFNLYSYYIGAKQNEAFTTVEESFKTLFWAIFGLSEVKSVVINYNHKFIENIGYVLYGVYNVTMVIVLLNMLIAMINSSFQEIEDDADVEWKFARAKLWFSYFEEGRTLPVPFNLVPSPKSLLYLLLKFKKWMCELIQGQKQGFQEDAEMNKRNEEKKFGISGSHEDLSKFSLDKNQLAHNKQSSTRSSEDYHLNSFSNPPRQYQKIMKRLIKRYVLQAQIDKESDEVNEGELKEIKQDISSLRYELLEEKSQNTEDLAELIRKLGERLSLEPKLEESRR
TRPC4 block = TRPC4 (mouse) channel inhibition; HEK293 TRPC4beta/mu-opioid, DAMGO-evoked Fluo4 calcium flux; hits give low values; 300,000 tested, 0.39% active; AID 2247; B-score at 10 µM;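 active means B-score over 3 SD under the library average, no early fluorescence shift, positive overall ratio signal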
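System: stable TRPC4beta/mu-opioid receptor HEK293 cells; Dosing: single-point compound dosing; Measured by: Fluo4 Ca2+ flux fluorescence; Read-out basis: per-well B score of integrated baseline-normalized Fluo4 ratio.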
TRPC6 act = activators of mouse TRPC6 channel; Q61143; HEK293-TRPC6 membrane potential dye fluorescence; hits give high values; B-score at 10 µM; 310,000 tested, 0.13% active; AID 2550;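 active means B-score of the integrated fluorescence ratio above library mean plus 3 SD, and starting fluorescence ratio within library mean plus 5 SD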;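 further: higher score means more depolarization so channel activation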
TRPC4 act = TRPC4 (mouse) channel activation. AID 2237. HEK293 TRPC4beta/mu-opioid, Fluo4 calcium fluorescence; hits give high values. Q9QUQ5. B-score at 10 µM. 310,000 tested, 0.49% active;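 active means B-score above 5 SD of library B-scores, and initial fluorescence ratio not above library mean plus 5 SD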;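 further: positive B-score marks a calcium rise read as TRPC4 activation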
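System: HEK293 cells stably co-expressing mouse TRPC4beta and mu-opioid receptor; Schedule: Fluo4 dye loading 45 min at room temperature, 110 s recording; Detection: Fluo4 fluorescence, kinetic; Evaluation: B-scored integrated calcium fluorescence ratio; Controls: buffer (low) and maximal DAMGO (high).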
TRPC4 spec 2 = second selectivity test of TRPC6 inhibitors: effect on mouse TRPC4; shares compounds with TRPC6 inhibitor; HEK293 TRPC4/MOR, membrane potential dye fluorescence; channel activated by saturating DAMGO dose; inhibition, % at 10 µM; 920 tested, 42% active; AID 2776;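 active means compounds whose fluorescence signal differed from control wells by over 3 SD, either direction, in both duplicate plates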
TRPC4 spec = mouse TRPC4 off-target activity of TRPC6 inhibitors | AID 2777 | 920 tested, 61% active | shares compounds with TRPC6 inhibitor | HEK293 TRPC4/mu-opioid, membrane potential fluorescence | activity change, negative = inhibition, % at 10 µM;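 active means rise or fall in signal beyond 3 SD of buffer-only wells in both replicate plates, either sign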;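 further: integrated kinetic ratio of fluorescence range over baseline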
HEK293 MPD ctr 2-1 = second check of TRPC6 inhibitor effects in parental HEK293 cells | parental HEK293 membrane potential dye fluorescence; maximal acetylcholine challenge after compound addition | AID 2779 | 920 tested, 31% active | shares compounds with TRPC6 inhibitor | signal change vs control, % at 10 µM;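 active means membrane potential signal moving either way by over 3 SD of the maximum-effect control, in both duplicate plates, meaning non-specific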
HEK293 MPD ctr-1 = counter-screen for TRPC6 inhibitors: effect in parental HEK293 cells | shares compounds with TRPC6 inhibitor | parental HEK293 membrane potential dye fluorescence | 920 tested, 60% active | membrane potential signal change, % at 10 µM;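 active means membrane potential signal shifting up or down by more than 3 SD of buffer-only wells, on both duplicate plates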
HEK293 MPD ctr-2 = parental HEK293 nonspecific activity of TRPC6 modulators | AID 488924 | membrane potential dye fluorescence | membrane potential signal change, % at 10 µM | 2,400 tested, 51% active | shares compounds with TRPC6 inhibitor;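 active means membrane potential signal moves up or down beyond 5 SD from buffer-only wells, on both duplicate plates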
HEK293 MPD ctr 2-2 = parental HEK293 nonspecific activity of TRPC6 modulators, second screen; shares compounds with TRPC6 inhibitor; membrane potential dye fluorescence; after compound, maximal acetylcholine stimulation; inhibition, % at 10 µM; 2,400 tested, 14% active; AID 488926;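 active means membrane potential signal drops by more than 5 SD from the mean control signal, in both duplicate plates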;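 further: plate controls were acetylcholine ECmax control wells for no effect and buffer only wells for full effect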
TRPC4/MOR mod = selectivity of TRPC6 modulators against mouse TRPC4 | 2,400 tested, 69% active | HEK293 TRPC4/mu-opioid, membrane potential fluorescence | shares compounds with TRPC6 inhibitor | percent change from control (negative = decrease, positive = increase), % at 10 µM;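 active means membrane potential signal moved up or down beyond 5 SD of buffer control wells, in both duplicate plates, actives on both sides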;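 further: plate controls were assay buffer wells for no effect and DAMGO maximal-effect wells for full effect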
TRPC4/MOR inh 2 = second selectivity test of TRPC6 modulators against mouse TRPC4; shares compounds with TRPC6 inhibitor; HEK293 TRPC4/mu-opioid, membrane potential dye fluorescence; stimulated with maximal-effect DAMGO; inhibition, % at 10 µM; 2,400 tested, 55% active; AID 488928;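 active means drop in membrane potential signal beyond 5 SD of the control wells in both duplicate plates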;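 further: TRPC4 counter screen for TRPC6 hits run under conditions tuned for TRPC6 not TRPC4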
TRPC6 block conf = confirmation of mouse TRPC6 inhibitors. HEK293-TRPC6, membrane potential dye, ACh-evoked depolarization. AID 488960. 3,300 tested, 43% active. inhibition, % at 10 µM. shares compounds with TRPC6 inhibitor;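 active means fluorescence ratio falls more than 5 SD below the full-stimulation control mean, in both duplicate runs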;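 further: integrated fluorescence ratio of peak minus minimum over baseline after agonist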
TRPC6 act confirm = confirmation of mouse TRPC6 activators; shares compounds with TRPC6 inhibitor; activation, % at 10 µM; HEK293-TRPC6 membrane potential dye fluorescence, FDSS; 2,800 tested, 11% active;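 active means ratio signal rise beyond 5 SD above unstimulated control wells' mean, seen in both duplicate runs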;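 further: plate controls were buffer EC0 wells for no effect and acetylcholine ECmax response for full effect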
Numbers without * were called inactive; i = inactive; . = no result shown; + = active, no number. The list is not random: actives were taken first. Their share in the collection is about 2.3%.

SMILES | TRPC4 potent | TRPC6 inhibitor | TRPC4 block | TRPC6 act | TRPC4 act | HEK293 MPD ctr-2 | HEK293 MPD ctr 2-2 | TRPC4/MOR mod | TRPC4/MOR inh 2 | TRPC6 block conf | TRPC6 act confirm | others
COc1cc2ccccc2cc1C(=O)Nc1ccc(N2CCN(C)CC2)cc1 | i | -5.54* | i | i | i | i | i | -11.5%* | 64.0%* | 59.5%* | i
CCCCn1c(N)c(N(CC(C)C)C(=O)c2ccc(Cl)c(S(=O)(=O)N3CCCC3)c2)c(=O)[nH]c1=O | i | i | i | i | i | . | . | . | . | . | .
COCc1cc(CNC(=O)C2CCC(=O)N(Cc3cccc(OC)c3)C2)[nH]n1 (stereo not given) | i | i | i | i | i | . | . | . | . | . | .
CCN1CCN(C(=O)c2ccccc2N(Cc2ccccc2)S(=O)(=O)c2ccc(OC)cc2)CC1 | i | i | i | i | i | . | . | . | . | . | .
CN(CCOC(=O)C1c2ccccc2Oc2ccccc21)C(C)(C)C | i | -10.4* | i | i | i | . | . | . | . | 67.8%* | . | TRPC4 spec 2=i;TRPC4 spec=14.6%*;HEK293 MPD ctr 2-1=23.5%*;HEK293 MPD ctr-1=10.9%*
CCOc1ccc(N(C(C)C(=O)Nc2ccc(OC)cc2)S(C)(=O)=O)cc1 (stereo not given) | i | -6.36* | i | i | i | i | i | i | i | i | i
COc1ccc(-c2cccc(NC(=O)c3cccs3)c2)nn1 | i | i | i | i | i | . | . | . | . | . | .
CCNCCOC(c1ccccc1)c1ccccc1 | i | -5.81* | i | i | i | 142.5%* | i | 27.0%* | 36.0%* | i | .
CC(=O)c1cccc(Nc2cc(C)nc3c(C)cccc23)c1 | i | -5.39* | i | i | i | -122.5%* | 57.0%* | -26.0%* | 52.5%* | 52.5%* | i
Cc1cc(N2CCN(C)CC2)nc2ccc(NC(=O)c3ccc(Br)o3)cc12 | i | -6.27* | i | i | i | -100.0%* | i | i | 80.0%* | 67.0%* | i
N#CC1=C(N)Oc2cc(N)ccc2C1c1ccccc1F (stereo not given) | i | i | i | i | i | . | . | . | . | . | .
COCCCNc1cc(C)nc2ccccc12 | i | -7.39* | -6* | i | i | -264.5%* | i | -49.5%* | 63.0%* | i | i
CCc1ccc2oc(-c3ccc(OC)cc3)cc(=Nc3cccc(C(=O)O)c3)c2c1 | i | i | i | i | i | . | . | . | . | . | .
COc1cccc(NC(=O)c2cnc(SCC(=O)NCc3ccc4c(c3)OCO4)n(C)c2=O)c1 | i | i | i | i | i | . | . | . | . | . | .
COc1ccc(CCNC(=O)c2cc3c(=O)n4ccccc4nc3n(CCCN3CCOCC3)c2=N)cc1 | i | -7.38* | i | i | i | . | . | . | . | i | i | TRPC4 spec 2=i;TRPC4 spec=i;HEK293 MPD ctr 2-1=-64.5%*;HEK293 MPD ctr-1=i
CCN(CC(=O)Nc1ccccc1C(F)(F)F)C(=O)CN1C(=O)NC(C)(c2ccccc2)C1=O (stereo not given) | i | i | i | i | i | . | . | . | . | . | .
O=C1CSC2(C(=O)N3CCCc4cccc2c43)N1c1cccc(C(F)(F)F)c1 (stereo not given) | i | i | i | i | i | . | . | . | . | . | .
N=c1c(C(=O)NCc2ccc(F)cc2)cc2c(=O)n3ccccc3nc2n1Cc1cccnc1 | i | -5.76* | i | i | i | i | i | -33.5%* | i | 51.5%* | i
CCn1cc(CN2CCC(C(=O)Nc3ccc(Oc4ccccc4)nc3)CC2)cn1 | i | i | i | i | i | . | . | . | . | . | .
COc1ccc(Oc2c(C(F)(F)F)oc3cc(OCC(=O)O)ccc3c2=O)cc1 | i | -5.17* | i | i | i | i | i | i | i | i | i
COc1ccc(CCNC(=O)C2CCN(Cc3nc(-c4cccc(Cl)c4)oc3C)CC2)cc1OC | i | -7.33* | i | i | i | i | i | i | 75.0%* | i | i
CCc1nnc(NC(=O)CSc2nnc(CCc3nc4ccccc4[nH]3)n2C)s1 | i | i | i | i | i | . | . | . | . | . | .
c1cc2c3c(cccc3c1)NC1(CCC3(CC1)Nc1cccc4cccc(c14)N3)N2 | i | -6.86* | i | i | i | . | . | . | . | i | i | TRPC4 spec 2=i;TRPC4 spec=-21.8%*;HEK293 MPD ctr 2-1=i;HEK293 MPD ctr-1=-239.5%*
CC1(C(O)(C#CC[N+]2(C)CCCCC2)c2ccccc2)CCCC1 (stereo not given) | i | -10.9* | i | i | i | . | . | . | . | 106.6%* | i | TRPC4 spec 2=i;TRPC4 spec=i;HEK293 MPD ctr 2-1=-25.5%*;HEK293 MPD ctr-1=i
C#CC[N+](C)(C)CCCCCCCCCCCC | i | -5.13* | i | i | i | i | i | 19.0%* | 45.0%* | 60.0%* | .
CCN1CCN(c2cc(C)c3cc(NC(=O)c4cnccn4)ccc3n2)CC1 | i | -5.87* | i | i | i | i | 69.0%* | 11.0%* | 29.0%* | i | i
CC(C)Oc1cccc(C(=O)NC(=S)Nc2ccc(N3CCN(C)CC3)cc2)c1 | 16* | -6.3* | i | i | i | i | i | i | 61.5%* | 42.5%* | i
CCO[C@@H]1OC(C(N)=O)=C[C@H](C2CC2)[C@H]1CCCO | i | i | i | i | i | . | . | . | . | . | .
O=C1/C(=C/c2cccs2)CCC/C1=C\c1cccs1 | i | i | i | i | i | . | . | . | . | . | .
COc1ccc(-c2csc(N(CCCN(C)C)C(=O)c3ccc(C(C)(C)C)cc3)n2)cc1 | i | i | i | i | i | . | . | . | . | . | .

Screens (PubChem BioAssay)
